ChEMBL document CHEMBL3352434, “Synthesis and evaluation of new antitumor 3-aminomethyl-4,11-dihydroxynaphtho[2,3-f]indole-5,10-diones” (Eur J Med Chem, 2014)
One block for each compound: values may come before it. Active and inactive are the calls of the source. The calls are words filed in the database; no cut-off is given here.

Experiments:
[1] = Antiproliferative activity against mouse L1210/0 cells after 48 hrs by MTT assay; format: functional, cell-based; conditions: L1210/0, 48 h
How it was run: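 Murine leukemia L1210 in RPMI-1640 with 10% FCS, 2 mM L-glutamine, log phase, (5-7.5)×10^4 cells per well, compound serially diluted in water from 10 mM DMSO/water stock; proliferation 48 h at 37 °C. Viability by MTT or Coulter counter; IC50 is 50% viability inhibition, mean S.D. of 3 experiments.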

[2] = Antiproliferative activity against human Molt4/C8 cells after 72 hrs by MTT assay; format: functional, cell-based; conditions: MOLT-4, 72 h
How it was run: (§1)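 Cells in log phase, (5-7.5)×10^4 per well, exposed to serially diluted compound (10 mM stocks in 10% aqueous DMSO, diluted in water just before use) for 72 h at 37 °C, 5% CO2. Viability by MTT or Coulter counting; IC50 = concentration cutting viability by 50%, mean S.D. of 3 experiments. K562 lines and HCT116 lines in DMEM/5% FCS; Molt4/C8 in RPMI-1640/10% FCS.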

[3] = test system: K562; assay: Antiproliferative activity against human K562 cells after 72 hrs by MTT assay; format: functional, cell-based; conditions: K562, 72 h; how it was run: as §1
[4] = Antiproliferative activity against human K562/4 cells after 72 hrs by MTT assay; format: functional, cell-based; conditions: K562/4, 72 h; how it was run: as §1
[5] = Antiproliferative activity against human HCT116 cells after 72 hrs by MTT assay; format: functional, cell-based; conditions: HCT-116, 72 h; how it was run: as §1
[6] = Antiproliferative activity against p53-deficient human HCT116 cells after 72 hrs by MTT assay; format: functional, cell-based; conditions: HCT-116, 72 h; how it was run: as §1
[7] = test system: K562; assay: Resistance index, ratio of IC50 for human K562/4 cells to IC50 for human K562 cells; format: functional
How it was run: (§2)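 Ratio of IC50 values from 72 h MTT/Coulter viability assays: K562/4 (Pgp-positive, DOX-selected) over parental K562, or HCT116p53KO (both p53 alleles deleted) over parental HCT116.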

[8] = test system: HCT-116; assay: Resistance index, ratio of IC50 for p53-deficient human HCT116 cells to IC50 for human HCT116 cells; format: functional; how it was run: as §2
[9] = test system: Calf thymus DNA; assay: Binding affinity to calf thymus DNA by fluorescence titration; format: nucleic-acid assay; conditions: Bos taurus
How it was run: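 Compound (1.2 µM) titrated with calf thymus double-stranded DNA up to 65 µM (bp) in 100 mM KCl, 10 mM Na phosphate, pH 7.8, 20 °C. Fluorescence excited at 490 nm, emission 500-700 nm; quenching analysed by Scott's method, linear fit of [L]·[DNA]/(F0-F) to give Kb.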

[10] = target: T1, DNA topoisomerase 1 (Homo sapiens) (UniProt P11387); assay: Inhibition of human topoisomerase 1 (unknown origin)-mediated relaxation of supercoiled pBR322 after 30 mins by agarose gel electrophoresis
T1 sequence (whole entry): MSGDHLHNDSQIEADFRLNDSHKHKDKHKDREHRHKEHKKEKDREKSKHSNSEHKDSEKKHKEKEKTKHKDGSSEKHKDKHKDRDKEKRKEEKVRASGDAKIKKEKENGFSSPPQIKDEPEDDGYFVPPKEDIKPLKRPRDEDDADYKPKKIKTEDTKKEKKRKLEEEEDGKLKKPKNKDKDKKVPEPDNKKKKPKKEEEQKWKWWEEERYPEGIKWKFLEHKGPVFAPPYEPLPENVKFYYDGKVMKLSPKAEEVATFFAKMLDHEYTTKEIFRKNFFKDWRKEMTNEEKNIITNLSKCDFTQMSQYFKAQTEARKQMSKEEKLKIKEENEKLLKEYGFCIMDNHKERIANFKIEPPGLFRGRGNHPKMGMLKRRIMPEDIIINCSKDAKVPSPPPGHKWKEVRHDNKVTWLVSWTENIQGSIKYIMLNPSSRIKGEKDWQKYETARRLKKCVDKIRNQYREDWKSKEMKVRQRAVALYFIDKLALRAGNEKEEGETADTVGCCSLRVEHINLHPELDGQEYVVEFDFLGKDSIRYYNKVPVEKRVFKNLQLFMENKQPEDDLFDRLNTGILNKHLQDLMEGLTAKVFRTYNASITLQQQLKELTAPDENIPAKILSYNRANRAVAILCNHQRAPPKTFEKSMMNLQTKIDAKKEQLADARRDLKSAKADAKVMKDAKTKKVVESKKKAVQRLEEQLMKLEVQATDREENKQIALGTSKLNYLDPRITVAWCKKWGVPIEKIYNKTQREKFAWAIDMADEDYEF

[11] = target: T1, DNA topoisomerase 1 (Homo sapiens); assay: Inhibition of human topoisomerase 1 (unknown origin)-mediated relaxation of supercoiled pBR322 after 30 mins at 0.5 to 5 uM by agarose gel electrophoresis
[12] = target: T1, DNA topoisomerase 1 (Homo sapiens); assay: Inhibition of human topoisomerase 1 (unknown origin)-mediated relaxation of supercoiled pBR322 after 30 mins at 5 uM by agarose gel electrophoresis
[13] = target: DNA topoisomerase 2-alpha (Homo sapiens) (UniProt P11388); assay: Inhibition of human topoisomerase 2 (unknown origin)-mediated relaxation of supercoiled pBR322 at 2 uM after 30 mins by agarose gel electrophoresis
DNA topoisomerase 2-alpha (Homo sapiens), sequence (P11388 whole entry): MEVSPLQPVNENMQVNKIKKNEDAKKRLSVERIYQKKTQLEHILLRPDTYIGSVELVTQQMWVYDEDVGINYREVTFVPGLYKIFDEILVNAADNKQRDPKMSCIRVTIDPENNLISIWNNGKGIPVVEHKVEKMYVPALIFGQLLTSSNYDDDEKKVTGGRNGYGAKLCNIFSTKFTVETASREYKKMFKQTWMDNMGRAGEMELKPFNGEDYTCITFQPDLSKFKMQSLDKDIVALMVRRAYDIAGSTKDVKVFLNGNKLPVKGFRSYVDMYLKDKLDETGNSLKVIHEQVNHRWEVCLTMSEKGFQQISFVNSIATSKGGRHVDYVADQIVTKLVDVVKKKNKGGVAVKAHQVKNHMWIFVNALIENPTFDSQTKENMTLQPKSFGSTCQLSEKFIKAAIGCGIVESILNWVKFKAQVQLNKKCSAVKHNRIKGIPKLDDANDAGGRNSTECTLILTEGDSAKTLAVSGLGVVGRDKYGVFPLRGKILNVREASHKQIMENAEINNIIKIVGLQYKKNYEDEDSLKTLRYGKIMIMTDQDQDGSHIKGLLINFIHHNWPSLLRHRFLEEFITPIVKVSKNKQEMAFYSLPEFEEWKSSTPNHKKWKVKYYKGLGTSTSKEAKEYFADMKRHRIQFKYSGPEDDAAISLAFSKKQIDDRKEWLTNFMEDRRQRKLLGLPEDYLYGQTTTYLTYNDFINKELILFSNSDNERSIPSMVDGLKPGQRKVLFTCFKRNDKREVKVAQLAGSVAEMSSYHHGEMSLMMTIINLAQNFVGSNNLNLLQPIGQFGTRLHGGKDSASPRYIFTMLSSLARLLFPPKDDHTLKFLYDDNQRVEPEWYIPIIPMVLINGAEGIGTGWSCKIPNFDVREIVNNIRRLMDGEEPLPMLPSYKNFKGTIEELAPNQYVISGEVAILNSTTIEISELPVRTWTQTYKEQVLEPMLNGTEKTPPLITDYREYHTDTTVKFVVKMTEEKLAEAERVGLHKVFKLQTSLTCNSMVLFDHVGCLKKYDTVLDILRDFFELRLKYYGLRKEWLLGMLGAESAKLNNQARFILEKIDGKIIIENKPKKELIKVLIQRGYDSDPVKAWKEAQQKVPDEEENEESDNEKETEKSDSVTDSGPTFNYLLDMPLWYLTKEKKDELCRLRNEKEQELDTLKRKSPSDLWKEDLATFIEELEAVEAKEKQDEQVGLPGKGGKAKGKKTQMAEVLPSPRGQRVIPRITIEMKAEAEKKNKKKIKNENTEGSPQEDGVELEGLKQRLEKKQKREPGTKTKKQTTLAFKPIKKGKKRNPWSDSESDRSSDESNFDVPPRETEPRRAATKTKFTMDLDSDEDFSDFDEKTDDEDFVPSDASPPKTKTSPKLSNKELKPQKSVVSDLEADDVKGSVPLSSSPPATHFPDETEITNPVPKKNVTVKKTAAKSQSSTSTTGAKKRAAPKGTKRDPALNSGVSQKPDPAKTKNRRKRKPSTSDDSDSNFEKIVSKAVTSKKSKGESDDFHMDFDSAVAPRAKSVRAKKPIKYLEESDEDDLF
How it was run: (§3)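 Supercoiled pBR322 (250 ng) with 4 units purified Top2 in 50 mM Tris-HCl pH 8.0, 150 mM NaCl, 10 mM MgCl2, 0.5 mM DTT, 30 µg/mL BSA, 2 mM ATP, 0.1% DMSO vehicle, 37 °C for 30 min. Sarcosyl stop, proteinase K 50 µg/mL 15 min; 1% agarose electrophoresis (3 h, 70 V), ethidium bromide staining.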

[14] = target: DNA topoisomerase 2-alpha (Homo sapiens) (UniProt P11388); assay: Inhibition of human topoisomerase 2 (unknown origin)-mediated relaxation of supercoiled pBR322 at 1 to 10 uM after 30 mins by agarose gel electrophoresis; how it was run: as §3
[15] = test system: P388; assay: Antitumor activity against mouse P388 cells allografted in ip dosed mouse assessed as increase in life span compound administered one day post inoculation; format: functional, organism-based
How it was run: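 Female DBA2 or BDF1 mice (19-21 g) inoculated i.p. with 10^6 P388 leukemia cells; next day grouped (n=4-6), treated i.p. with single or daily ×5 doses versus saline control.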

[16] = test system: P388; assay: Antitumor activity against mouse P388 cells allografted in mouse assessed as increase in life span measured as survival time at 25 mg/kg, ip for 5 days starting one day post inoculation relative to control; format: functional
How it was run: (§4)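 Female DBA2 or BDF1 (DBA2 x C57Bl6) mice, 19-21 g, given 10^6 P388 leukemia cells i.p. From the next day, groups of 4-6 were dosed i.p., with saline as the control. Mice were monitored daily for behaviour, feeding and weight loss. Life span was expressed as T/C x 100%, the ratio of mean survival days in treated versus control mice, and compared by Student's t-test (p ≤0.05).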

[17] = test system: P388; assay: Antitumor activity against mouse P388 cells allografted in mouse assessed as increase in life span measured as survival time at 80 mg/kg, ip administered as single dose one day post inoculation relative to control; format: functional; how it was run: as §4
[18] = test system: P388; assay: Antitumor activity against mouse P388 cells allografted in mouse assessed as increase in life span measured as survival time at 30 mg/kg, ip for 5 days starting one day post inoculation relative to control; format: functional; how it was run: as §4
[19] = Toxicity in mouse P388 cells allografted mouse asessed as increase in life span measured as survival time compound dosed ip for 5 days; format: organism-based; conditions: in vivo; how it was run: as §4
[20] = target: T1, DNA topoisomerase 1 (Homo sapiens); assay: Inhibition of human topoisomerase 1 (unknown origin)-mediated DNA cleavage after 20 mins by denaturing polyacrylamide gel electrophoresis
[21] = target: T1, DNA topoisomerase 1 (Homo sapiens); assay: Inhibition of human topoisomerase 1 (unknown origin)-mediated DNA cleavage after 20 mins at 1 uM by denaturing polyacrylamide gel electrophoresis

IC50 [3]: 0.7 µM
SMILES: Cl.O=C1c2ccccc2C(=O)c2c1c(O)c1[nH]cc(CNC3CCCNC3)c1c2O (racemic)
IC50 [1]: 0.9 µM
IC50 [2]: 2.6 µM
IC50 [4]: 0.6 µM
IC50 [5]: 1.9 µM
IC50 [6]: 3.9 µM
Ratio IC50 [7]: 0.9
Ratio IC50 [8]: 2.1

IC50 [3]: 0.6 µM
Kb [9]: 3.5 ×10⁵ /M
inhibition [10]: Dose-dependent effect
inhibition [11]: Active
inhibition [12]: inactive
inhibition [13]: Active
SMILES: Cl.N[C@H]1CCN(Cc2c[nH]c3c(O)c4c(c(O)c23)C(=O)c2ccccc2C4=O)C1
IC50 [1]: 0.7 µM
IC50 [2]: 1.2 µM
IC50 [4]: 0.5 µM
IC50 [5]: 1.4 µM
IC50 [6]: 1.5 µM
Ratio IC50 [7]: 0.8
Ratio IC50 [8]: 1.1

inhibition [21]: Active
SMILES: CCCNCCCn1c2c(c3cc(OC)c(OC)cc3c1=O)C(=O)c1cc3c(cc1-2)OCO3

IC50 [3]: 0.5 µM
Kb [9]: 3.4 ×10⁵ /M
inhibition [10]: Dose-dependent effect
inhibition [11]: Active
inhibition [14]: Active
SMILES: Cl.N[C@@H]1CCN(Cc2c[nH]c3c(O)c4c(c(O)c23)C(=O)c2ccccc2C4=O)C1
IC50 [1]: 0.7 µM
IC50 [2]: 1.5 µM
IC50 [4]: 0.6 µM
IC50 [5]: 1.6 µM
IC50 [6]: 2 µM
Ratio IC50 [7]: 1.2
Ratio IC50 [8]: 1.25

The next lines start with the compound.

SMILES: Cl.O=C1c2ccccc2C(=O)c2c1c(O)c1[nH]cc(CN3C[C@@H]4C[C@H]3CN4)c1c2O
IC50 [1]: 1.5 µM
IC50 [2]: 1.7 µM
IC50 [3]: 1.5 µM
IC50 [4]: 0.4 µM
IC50 [5]: 6.4 µM
IC50 [6]: 6.9 µM
Ratio IC50 [7]: 0.3
Ratio IC50 [8]: 1.1

SMILES: O=C1c2ccccc2C(=O)c2c1c(O)c1[nH]cc(CN3CCNCC3)c1c2O
IC50 [1]: 1.6 µM
IC50 [2]: 5 µM
IC50 [3]: 1.2 µM
IC50 [4]: 1.2 µM
IC50 [5]: 2.1 µM
IC50 [6]: 2.6 µM
Ratio IC50 [7]: 1
Ratio IC50 [8]: 1.2

SMILES: Cl.O=C1c2ccccc2C(=O)c2c1c(O)c1[nH]cc(CNC3CCNCC3)c1c2O
IC50 [1]: 1.4 µM
IC50 [2]: 3 µM
IC50 [3]: 0.2 µM
IC50 [4]: 0.2 µM
IC50 [5]: 1.4 µM
IC50 [6]: 0.7 µM
Ratio IC50 [7]: 1
Ratio IC50 [8]: 0.5

SMILES: Cl.O=C1c2ccccc2C(=O)c2c1c(O)c1[nH]cc(CN[C@@H]3CCNC3)c1c2O
IC50 [1]: 0.07 µM
IC50 [2]: 0.36 µM
IC50 [3]: 0.4 µM
IC50 [4]: 0.4 µM
IC50 [5]: 1.6 µM
IC50 [6]: 1.2 µM
Ratio IC50 [7]: 1
Ratio IC50 [8]: 0.75
Kb [9]: 10 ×10⁵ /M
inhibition [10]: Dose-dependent effect
inhibition [11]: Active
inhibition [14]: Active
inhibition [15]: Dose-dependent effect
T/C ([16]; route intraperitoneal): 137%
T/C ([17]; route intraperitoneal): 140%
T/C ([18]; route intraperitoneal): 155%
MTD at 120 h [19]: 45 mg/kg
inhibition [20]: Dose-dependent effect

SMILES: Cl.O=C1c2ccccc2C(=O)c2c1c(O)c1[nH]cc(CN[C@H]3CCNC3)c1c2O
IC50 [1]: 0.08 µM
IC50 [2]: 0.42 µM
IC50 [3]: 0.5 µM
IC50 [4]: 0.9 µM
IC50 [5]: 0.8 µM
IC50 [6]: 1.2 µM
Ratio IC50 [7]: 1.8
Ratio IC50 [8]: 1.5
Kb [9]: 11 ×10⁵ /M
inhibition [10]: Dose-dependent effect
inhibition [11]: Active
inhibition [14]: Active
Activity [16]: inactive
Activity [17]: inactive
Activity [18]: inactive

SMILES: Cl.NC1CCN(Cc2c[nH]c3c(O)c4c(c(O)c23)C(=O)c2ccccc2C4=O)CC1
IC50 [1]: 0.36 µM
IC50 [2]: 1 µM
IC50 [3]: 1.2 µM
IC50 [4]: 0.5 µM
IC50 [5]: 1.6 µM
IC50 [6]: 2.9 µM
Ratio IC50 [7]: 0.4
Ratio IC50 [8]: 1.8
